Source: PubChem (several laboratories)
ATG4B inhibitor: ATG4B (human) cysteine protease inhibition; ATG4B cleavage of LC3-PLA2, NBD-HPC fluorescence, 1 h; hit rate 0.51% among 340,000; AID 504462; Q9Y4P1; inhibition, % at 8.33 µM; in the data active means inhibition above about 40%
SENP1 inh: SENP1 (human) catalytic domain inhibition; recombinant SENP1 catalytic domain, CyPet-SUMO1-YPet FRET cleavage; inhibition, % at 10 µM; hit rate 0.21% among 360,000; AID 624204;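 active means inhibition at least 30% at 10 µM, raw YFP signal under a set limit, fluorescence ratio 0.5 to 1.5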
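Assay system: hSENP1 catalytic domain, recombinant. Amount: SENP1 enzyme, 20 pM final. Schedule: 50 min reaction, RT, dark. Technique: FRET, CFP and YFP emission. Control set: no-enzyme wells low, DMSO-plus-enzyme wells high control.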
NadD block: NadD (S. aureus) enzyme inhibition | purified NadD enzyme, colorimetric absorbance read-out | hit rate 0.78% among 360,000 | inhibition, % at 20 µM; in the data active means inhibition above about 26%
GRIN3A LBD mod: modulates the human NR3A ligand-binding domain; hit rate 2.5% among 340,000; Tm shift relative to glycine control, % at 25 µM; NR3A LBD differential scanning fluorimetry, Tm shift; 0% = protein alone, 100% = glycine-bound protein; AID 1259313;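 active means melting temperature shift of at least 10% of the positive control shift, at one fixed dose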
UCH37 inh: human UCH37 deubiquitinating enzyme inhibition; purified proteasome/UCH37, Ub-AMC cleavage fluorescence; inhibition, % (test concentration not listed); hit rate 0.33% among 330,000;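 active means mean inhibition over replicate wells above about 20%, limit read from the data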
Target sequence (Q9Y5K5 whole entry, looked up): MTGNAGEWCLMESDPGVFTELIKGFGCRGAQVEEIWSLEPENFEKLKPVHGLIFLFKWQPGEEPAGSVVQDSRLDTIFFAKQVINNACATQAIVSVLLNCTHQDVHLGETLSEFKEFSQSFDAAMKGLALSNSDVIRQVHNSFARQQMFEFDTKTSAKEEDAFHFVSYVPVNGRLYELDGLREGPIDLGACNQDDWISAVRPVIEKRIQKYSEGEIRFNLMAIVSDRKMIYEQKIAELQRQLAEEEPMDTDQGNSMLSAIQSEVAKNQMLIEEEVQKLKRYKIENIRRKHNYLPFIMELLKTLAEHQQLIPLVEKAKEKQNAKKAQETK
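Signal – fluorescence, ex 355 nm, em 460 nm · System – Proteasome-bound UCH37 · Input – 0.15 nM proteasome as dispensed · Timing – 30 min preincubation with enzyme, 25 min cleavage at room temperature · Read-out basis – percent inhibition of cleavage signal versus uninhibited and no-proteasome wells · Medium – Tris-HCl pH 7.4 with ATP-MgCl2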
ATG4B confirm: confirmation of human ATG4B inhibitors; shares compounds with ATG4B inhibitor; ATG4B protease fluorescent substrate cleavage assay; inhibition, % at 8.33 µM; hit rate 92% among 320; in the data active means inhibition above about 39%
PLA2 ctr: counter-screen for ATG4B inhibitors: human phospholipase A2. shares compounds with ATG4B inhibitor. purified PLA2, NBD-C6-HPC fluorescence, 45 min. inhibition, % at 8.33 µM. hit rate 66% among 1,600. AID 588402; in the data active means inhibition above about 50%
Target sequence (P04054 whole entry, looked up): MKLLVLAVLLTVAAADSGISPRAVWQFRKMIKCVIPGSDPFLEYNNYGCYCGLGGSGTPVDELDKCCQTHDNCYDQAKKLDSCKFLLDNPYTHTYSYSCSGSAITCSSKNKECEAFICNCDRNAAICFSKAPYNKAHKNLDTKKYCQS
Of the large screens only hits and unclear results are named; the others gave an inactive call (follow-up assays come after a bar, where shown). In the library only some 3.6% were active in any assay of this set; here they are far more common.

O=C(O)C1CC=CCC1C(=O)N1CCN(c2nc(-c3ccccc3)c3ccccc3n2)CC1 (configuration not stated)	none (no result: UCH37 inh)
O=C(OCC(=O)N1CCc2ccccc21)c1c2c(nc3ccccc13)CCCC2	none
CCCCCCCOC(=O)C[N+](C)(C)CCOC1CC2CCC1(C)C2(C)C (configuration not stated)	ATG4B inhibitor 52.7 | ATG4B confirm 47.8 | PLA2 ctr inactive
COc1ccc(C=NNC(=O)c2nc(Cl)c(Cl)c(N)c2Cl)cc1COc1ccc(F)cc1F	none (no result: ATG4B inhibitor, SENP1 inh, NadD block, GRIN3A LBD mod)
O=C(NCc1c(Cl)cccc1Oc1ccccc1)c1ccccc1	ATG4B inhibitor 47.2 | PLA2 ctr 56.7
COc1ccc(-n2c(SC(CN3CCCCC3)CN3CCCC3=O)nc3ccccc3c2=O)cc1 (configuration not stated)	ATG4B inhibitor 62.6 | PLA2 ctr 66.6
S=C(NCCSCc1c(Cl)cccc1Cl)Nc1ccccc1	ATG4B inhibitor 45 | PLA2 ctr 50
CCCN(CC1CC1)C(=O)CSc1ncnc2sc(C)c(C)c12	ATG4B inhibitor 53 | PLA2 ctr 56
Cc1ccc(S(=O)(=O)NN=C2CC(c3ccccc3)Oc3ccccc32)cc1[N+](=O)[O-] (configuration not stated)	none (no result: ATG4B inhibitor, SENP1 inh, NadD block, GRIN3A LBD mod)
O=C(N/N=C/c1ccc([N+](=O)[O-])o1)c1cc(-c2ccncc2)nc2ccccc12	none (no result: UCH37 inh)
O=C(Cn1cccc1C(=O)c1ccccc1)NCCc1ccc(Cl)cc1	ATG4B inhibitor 44.7 | PLA2 ctr 52.8
Fc1ccc2[nH]c3c(NCc4ccccc4)ncnc3c2c1	ATG4B inhibitor 50 | PLA2 ctr 65
COc1ccc(CNc2cccnc2Cl)cc1	none (no result: ATG4B inhibitor, GRIN3A LBD mod, UCH37 inh)
Cc1ccc(C(=O)ON=C2CCS(=O)(=O)c3sccc32)cc1	none (no result: ATG4B inhibitor, SENP1 inh, NadD block, GRIN3A LBD mod)
O=C1C2C3C=CC(C3)C2C(=O)N1/N=C/c1cn(Cc2ccc(F)cc2)c2ccccc12 (configuration not stated)	ATG4B inhibitor 48.1 (no result: UCH37 inh) | PLA2 ctr 69.5
O=C1C2C3C=CC(C3)C2C(=O)N1/N=C/c1cn(Cc2ccccc2)c2ccccc12 (configuration not stated)	ATG4B inhibitor 47.9 (no result: UCH37 inh) | PLA2 ctr 57.0
C/C(CCc1oc2ccc(Cl)cc2c1-c1ccc(C)o1)=N\O	ATG4B inhibitor 45.9 (no result: UCH37 inh) | PLA2 ctr 71.3
O=[N+]([O-])c1cccc(C=NN2CCN(Cc3ccc(Cl)cc3)CC2)c1	none (no result: ATG4B inhibitor, SENP1 inh, NadD block, GRIN3A LBD mod)
CC(CC(=O)Nc1ccc([N+](=O)[O-])cc1)=NNC(=O)c1ccccc1O	none (no result: ATG4B inhibitor, SENP1 inh, NadD block, GRIN3A LBD mod)
Cc1c(Cc2ccccc2)sc(N=Cc2ccc3ccccc3c2)c1C(N)=O	none (no result: ATG4B inhibitor, SENP1 inh, NadD block, GRIN3A LBD mod)
Clc1cccc(-c2nc(NCc3cccnc3)c3ccccc3n2)c1	ATG4B inhibitor 64, GRIN3A LBD mod 22 | PLA2 ctr 70
COc1ccccc1NS(=O)(=O)c1ccc(NN=Cc2ccccc2OCC(=O)O)c([N+](=O)[O-])c1	none (no result: ATG4B inhibitor, SENP1 inh, NadD block, GRIN3A LBD mod)
COc1ccc(OC)c(NC(=O)C(=O)C=C(O)c2cc(OC)ccc2OC)c1	none (no result: ATG4B inhibitor, SENP1 inh, NadD block, GRIN3A LBD mod)
Cc1cc(C=C2C(=O)c3ccccc3C2=O)c(C)n1-c1ccccc1	ATG4B inhibitor 45 | ATG4B confirm 67 | PLA2 ctr inactive
CC(=O)Nc1cc(C(=O)N2CCc3ccccc3C2)ccc1Sc1ccc(Cl)cc1	ATG4B inhibitor 40 | PLA2 ctr 51
COc1cc(C=NNc2ccc(S(=O)(=O)Nc3ccccc3C(=O)O)cc2[N+](=O)[O-])ccc1O	ATG4B inhibitor 46, GRIN3A LBD mod 19, UCH37 inh 22 | PLA2 ctr 63
CCN(CC)C(=O)COc1ccc(C(C)=NNC(=O)c2ccccc2Br)cc1	none (no result: ATG4B inhibitor, SENP1 inh, NadD block, GRIN3A LBD mod)
O=C(NNc1ccc(C2CCCCC2)cc1)C(O)(c1ccccc1)c1cccs1 (configuration not stated)	ATG4B inhibitor 67 | PLA2 ctr 70
CC(=O)Nc1ccc(-c2cc(-c3ccc(NC(C)=O)cc3)nc(-c3ccc(NC(C)=O)cc3)n2)cc1	none
Cc1c(Cl)cccc1NC(=S)NCCC(C)C	ATG4B inhibitor 64 | PLA2 ctr 67
CC1(C)Cc2c(sc(NC(=S)NC(=O)c3ccccc3)c2C(=O)O)CO1	ATG4B inhibitor 40.9 | ATG4B confirm 73.6 | PLA2 ctr inactive
Cn1cccc1C=NNC(=O)Cc1ccc(Br)c2ccccc12	none (no result: ATG4B inhibitor, SENP1 inh, NadD block, GRIN3A LBD mod)
COc1cccc(C(=O)Oc2c(Br)cc(Br)cc2C=NNC(=O)c2cc(C)[nH]n2)c1	none (no result: ATG4B inhibitor, SENP1 inh, NadD block, GRIN3A LBD mod)
